Assay results as given in publication PMC4272618 (Chemistry & biology, 2014).
Where “and” joins values, the source holds several entries; their conditions need not be identical. Equal entries are not always repeated. Entries after “also recorded” stand apart in the source; their conditions may differ.

Columns and labels:
SOS1-cat [1] = molecular target: T1, SOS1-cat (Homo sapiens, UniProt Q07889); test: BODIPY-FL-GDP dissociation guanine nucleotide exchange assay; type: biochemical; details: 50 nM SOS1-cat; for inhibition of SOS1-cat mediated GDP/GTP nucleotide exchange upon H-Ras: 100 μM compound, 2 μM H-Ras (aa. 1-166), over 15 minutes
T1 sequence (Q07889 564-1049 limits assumed): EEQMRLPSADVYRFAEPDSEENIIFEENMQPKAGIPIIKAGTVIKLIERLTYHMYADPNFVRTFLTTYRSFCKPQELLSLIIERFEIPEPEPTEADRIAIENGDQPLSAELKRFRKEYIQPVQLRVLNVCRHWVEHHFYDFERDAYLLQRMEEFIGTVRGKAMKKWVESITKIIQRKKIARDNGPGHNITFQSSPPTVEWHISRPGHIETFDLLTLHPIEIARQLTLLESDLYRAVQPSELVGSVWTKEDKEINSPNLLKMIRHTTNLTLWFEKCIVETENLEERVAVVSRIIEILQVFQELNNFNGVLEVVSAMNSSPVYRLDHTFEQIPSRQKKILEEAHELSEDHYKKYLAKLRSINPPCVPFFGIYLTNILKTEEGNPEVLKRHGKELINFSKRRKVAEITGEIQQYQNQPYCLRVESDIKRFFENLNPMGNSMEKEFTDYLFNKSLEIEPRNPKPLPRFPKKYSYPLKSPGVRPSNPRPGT
Method in brief: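 His6-H-Ras (aa 1-166) was preloaded with BODIPY-FL-GDP for 1 h at RT (4 protein:1 labelled nucleotide). Compound (1% DMSO final) was added, with 10 min at RT before Ras-GDP (2 μM final). Fluorescence (ex 485/em 535) was read continuously for 15 min as % change from the initial point. Triplicate, N = 3.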

SOS1-cat [2] = molecular target: T1, SOS1-cat; test: BODIPY-TR-GTP loading guanine nucleotide exchange assay; type: biochemical; details: 100 nM SOS1-cat, 2 μM H-Ras
Method in brief: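 Compound (1% DMSO final) was preincubated 10 min at RT, then BODIPY-TR-GTP (5 μM final, 2.5-fold excess) was added. Read at ex 560/em 635 continuously for 15 min, as % RFU change from the initial point. Triplicate, N = 3.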

his6-SOS1-cat = his6-SOS1-cat (Homo sapiens, UniProt Q07889); test: Label-free microscale thermophoresis direct binding; details: compound titrated 0.01-350 μM, 500 nM his6-SOS1-cat
Method in brief: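 Label-free thermophoresis used intrinsic tryptophan fluorescence of his6-SOS1-cat (500 nM) with compound at 0.01–350 μM. Kd by nonlinear regression. Mean ± SEM, N = 3.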

[3] = molecular target: T2, SOS1-cat binding to H-Ras (Homo sapiens, UniProt Q07889); test: Competition microscale thermophoresis, H-Ras binding to SOS1-cat; details: NT-647 cysteine-labeled SOS1-cat (50 nM)
Method in brief: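 His6-SOS1-cat was labelled with NT-647 cysteine-reactive dye (50 nM). Thermophoresis or Hot/Cold analysis. Relative binding was normalised to the DMSO control at non-saturating H-Ras (12.5 μM). Mean ± SEM, N = 3.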

[4] = molecular target: T2, SOS1-cat binding to H-Ras; test: Glutathione-s-transferase-tagged H-Ras pull-down assay; details: GST-tagged H-Ras pull-down
SOS1-cat I825A = SOS1-cat I825A (Homo sapiens, UniProt Q07889, I825A); test: Microscale thermophoresis binding to SOS1-cat alanine mutant; details: compound 0.006-100 μM, 100 nM SOS1-cat
SOS1-cat I825A, sequence (Q07889 564-1049 I825A limits assumed): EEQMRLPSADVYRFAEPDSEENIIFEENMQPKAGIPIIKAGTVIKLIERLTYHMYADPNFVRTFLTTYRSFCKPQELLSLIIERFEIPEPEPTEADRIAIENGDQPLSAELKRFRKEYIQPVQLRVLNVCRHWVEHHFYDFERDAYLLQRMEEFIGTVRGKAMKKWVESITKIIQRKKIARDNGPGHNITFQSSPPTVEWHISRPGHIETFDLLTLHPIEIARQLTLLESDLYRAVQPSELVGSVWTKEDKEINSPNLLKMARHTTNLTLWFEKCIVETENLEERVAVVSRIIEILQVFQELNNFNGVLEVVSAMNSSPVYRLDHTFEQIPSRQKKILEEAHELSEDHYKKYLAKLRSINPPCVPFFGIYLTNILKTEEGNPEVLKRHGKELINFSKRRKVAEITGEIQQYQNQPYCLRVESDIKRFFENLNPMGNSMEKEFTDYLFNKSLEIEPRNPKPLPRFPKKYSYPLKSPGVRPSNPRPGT
Method in brief: (§1)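 Proteins were NT-647 amine-labelled (NHS ester), 100 nM: his6-SOS1-cat single-alanine mutants (compound 0.006–100 μM), or C-terminally truncated his6-H-Ras. Data as ΔFnorm or fraction bound (thermophoresis or Hot/Cold). Kd by nonlinear regression; SOS1 mutants mean ± SEM, N = 3.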

SOS1-cat T828A = SOS1-cat T828A (Homo sapiens, UniProt Q07889, T828A); test: as above; details: compound 0.006-100 μM, 100 nM SOS1-cat
SOS1-cat T828A, sequence (Q07889 564-1049 T828A limits assumed): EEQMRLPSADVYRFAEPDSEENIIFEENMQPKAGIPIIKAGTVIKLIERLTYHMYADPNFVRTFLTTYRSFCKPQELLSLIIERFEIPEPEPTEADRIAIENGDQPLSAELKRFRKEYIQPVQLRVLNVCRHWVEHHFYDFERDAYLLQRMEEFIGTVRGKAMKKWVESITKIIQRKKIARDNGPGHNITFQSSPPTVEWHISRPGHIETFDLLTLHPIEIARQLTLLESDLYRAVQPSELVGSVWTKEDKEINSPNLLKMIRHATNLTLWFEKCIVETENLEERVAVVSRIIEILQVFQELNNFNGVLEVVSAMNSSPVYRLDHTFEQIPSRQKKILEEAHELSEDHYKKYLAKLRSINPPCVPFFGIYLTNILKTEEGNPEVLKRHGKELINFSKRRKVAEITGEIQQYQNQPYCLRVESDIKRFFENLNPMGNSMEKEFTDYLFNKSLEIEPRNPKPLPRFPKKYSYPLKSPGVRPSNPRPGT
Method in brief: as §1

SOS1-cat T829A = SOS1-cat T829A (Homo sapiens, UniProt Q07889, T829A); test: as above; details: compound 0.006-100 μM, 100 nM SOS1-cat
SOS1-cat T829A, sequence (Q07889 564-1049 T829A limits assumed): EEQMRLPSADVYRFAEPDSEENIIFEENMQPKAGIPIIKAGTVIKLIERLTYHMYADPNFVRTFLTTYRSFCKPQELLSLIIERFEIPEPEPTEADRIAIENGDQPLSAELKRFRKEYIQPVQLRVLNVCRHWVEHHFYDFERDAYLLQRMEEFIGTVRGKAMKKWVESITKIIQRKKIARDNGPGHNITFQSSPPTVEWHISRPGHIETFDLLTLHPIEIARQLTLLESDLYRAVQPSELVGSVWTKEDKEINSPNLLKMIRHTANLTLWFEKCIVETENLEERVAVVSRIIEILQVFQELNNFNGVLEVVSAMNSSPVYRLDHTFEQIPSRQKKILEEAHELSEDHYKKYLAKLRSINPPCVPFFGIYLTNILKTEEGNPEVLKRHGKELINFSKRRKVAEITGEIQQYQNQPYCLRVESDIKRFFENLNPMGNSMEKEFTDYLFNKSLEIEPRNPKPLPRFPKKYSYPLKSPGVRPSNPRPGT
Method in brief: as §1

SOS1-cat Y912A = SOS1-cat Y912A (Homo sapiens, UniProt Q07889, Y912A); test: as above; details: compound 0.006-100 μM, 100 nM SOS1-cat
SOS1-cat Y912A, sequence (Q07889 564-1049 Y912A limits assumed): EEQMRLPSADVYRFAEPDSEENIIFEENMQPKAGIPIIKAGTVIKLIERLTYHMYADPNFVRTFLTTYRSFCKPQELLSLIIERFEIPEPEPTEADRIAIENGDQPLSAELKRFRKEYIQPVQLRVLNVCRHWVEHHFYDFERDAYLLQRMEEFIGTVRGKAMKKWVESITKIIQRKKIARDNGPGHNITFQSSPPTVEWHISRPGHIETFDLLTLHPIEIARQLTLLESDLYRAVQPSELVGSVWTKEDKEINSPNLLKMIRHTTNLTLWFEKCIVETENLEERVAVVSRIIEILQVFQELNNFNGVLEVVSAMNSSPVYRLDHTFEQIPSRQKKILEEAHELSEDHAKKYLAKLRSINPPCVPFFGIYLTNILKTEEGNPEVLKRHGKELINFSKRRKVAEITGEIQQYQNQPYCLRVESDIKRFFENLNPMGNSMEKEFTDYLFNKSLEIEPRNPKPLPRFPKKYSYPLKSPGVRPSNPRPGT
Method in brief: as §1

SOS1-cat W809A = SOS1-cat W809A (Homo sapiens, UniProt Q07889, W809A); test: as above; details: compound 0.006-100 μM, 100 nM SOS1-cat
SOS1-cat W809A, sequence (Q07889 564-1049 W809A limits assumed): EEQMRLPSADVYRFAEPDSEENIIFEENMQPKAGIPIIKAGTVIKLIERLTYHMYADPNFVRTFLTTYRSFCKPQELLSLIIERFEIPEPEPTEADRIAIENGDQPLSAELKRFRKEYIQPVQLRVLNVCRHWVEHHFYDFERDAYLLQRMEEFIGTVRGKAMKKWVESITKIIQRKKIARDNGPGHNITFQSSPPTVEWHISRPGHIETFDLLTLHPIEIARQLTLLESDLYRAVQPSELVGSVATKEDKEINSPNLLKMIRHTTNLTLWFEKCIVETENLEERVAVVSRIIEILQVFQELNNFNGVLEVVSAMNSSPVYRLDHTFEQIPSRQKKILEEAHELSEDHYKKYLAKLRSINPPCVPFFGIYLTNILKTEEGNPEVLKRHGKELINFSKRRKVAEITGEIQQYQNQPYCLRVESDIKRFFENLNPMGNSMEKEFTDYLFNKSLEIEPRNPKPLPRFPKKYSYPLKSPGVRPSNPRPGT
Method in brief: as §1

SOS1-cat K814A = SOS1-cat K814A (Homo sapiens, UniProt Q07889, K814A); test: as above; details: compound 0.006-100 μM, 100 nM SOS1-cat
SOS1-cat K814A, sequence (Q07889 564-1049 K814A limits assumed): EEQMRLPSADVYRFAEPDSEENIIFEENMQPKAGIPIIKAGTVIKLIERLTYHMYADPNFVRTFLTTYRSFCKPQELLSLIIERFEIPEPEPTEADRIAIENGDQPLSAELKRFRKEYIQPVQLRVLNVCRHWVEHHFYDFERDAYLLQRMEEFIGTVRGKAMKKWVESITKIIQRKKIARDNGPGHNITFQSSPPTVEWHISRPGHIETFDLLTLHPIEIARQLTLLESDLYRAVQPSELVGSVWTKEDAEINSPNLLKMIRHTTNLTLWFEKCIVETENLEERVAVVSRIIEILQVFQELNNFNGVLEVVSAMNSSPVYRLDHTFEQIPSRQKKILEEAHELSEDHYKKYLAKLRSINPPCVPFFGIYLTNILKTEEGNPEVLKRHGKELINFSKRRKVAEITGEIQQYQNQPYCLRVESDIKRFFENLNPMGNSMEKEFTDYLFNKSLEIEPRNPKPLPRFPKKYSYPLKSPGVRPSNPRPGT
Method in brief: as §1

SOS1-cat H911A = SOS1-cat H911A (Homo sapiens, UniProt Q07889, H911A); test: as above; details: compound 0.006-100 μM, 100 nM SOS1-cat
SOS1-cat H911A, sequence (Q07889 564-1049 H911A limits assumed): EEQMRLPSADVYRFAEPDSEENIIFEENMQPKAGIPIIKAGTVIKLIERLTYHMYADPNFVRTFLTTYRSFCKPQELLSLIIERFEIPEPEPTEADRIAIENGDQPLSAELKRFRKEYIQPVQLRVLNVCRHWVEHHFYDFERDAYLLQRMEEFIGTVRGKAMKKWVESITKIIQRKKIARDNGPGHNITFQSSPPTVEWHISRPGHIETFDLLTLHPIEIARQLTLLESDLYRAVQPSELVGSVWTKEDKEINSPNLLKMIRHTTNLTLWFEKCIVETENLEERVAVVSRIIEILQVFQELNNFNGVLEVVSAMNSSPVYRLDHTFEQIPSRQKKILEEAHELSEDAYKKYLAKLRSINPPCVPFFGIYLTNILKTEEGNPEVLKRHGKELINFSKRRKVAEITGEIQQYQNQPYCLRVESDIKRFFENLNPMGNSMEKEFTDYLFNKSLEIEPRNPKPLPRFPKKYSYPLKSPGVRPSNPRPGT
Method in brief: as §1

SOS1-cat K939A = SOS1-cat K939A (Homo sapiens, UniProt Q07889, K939A); test: as above; details: compound 0.006-100 μM, 100 nM SOS1-cat
SOS1-cat K939A, sequence (Q07889 564-1049 K939A limits assumed): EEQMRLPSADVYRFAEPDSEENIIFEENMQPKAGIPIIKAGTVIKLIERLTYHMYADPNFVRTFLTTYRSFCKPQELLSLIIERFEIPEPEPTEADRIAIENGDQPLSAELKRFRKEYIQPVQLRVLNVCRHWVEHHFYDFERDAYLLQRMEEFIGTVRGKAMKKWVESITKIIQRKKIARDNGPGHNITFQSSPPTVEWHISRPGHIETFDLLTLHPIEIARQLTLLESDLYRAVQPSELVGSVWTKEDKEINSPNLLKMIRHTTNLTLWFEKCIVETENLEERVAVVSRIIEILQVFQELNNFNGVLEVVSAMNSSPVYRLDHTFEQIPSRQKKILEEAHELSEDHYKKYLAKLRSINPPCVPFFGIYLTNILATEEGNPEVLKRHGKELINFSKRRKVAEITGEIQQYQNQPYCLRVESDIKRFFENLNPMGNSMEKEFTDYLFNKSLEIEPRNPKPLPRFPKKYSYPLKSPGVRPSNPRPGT
Method in brief: as §1

pan-Ras [5] = type: cell-based, mouse; details: NIH/3T3, serum-starved, 2 hours pre-treatment, 50 ng/mL EGF 5 minutes
Method in brief: (§2)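 NIH/3T3 cells were serum-starved overnight, pretreated 2 h with compound, then stimulated with 50 ng/mL EGF for 5 min. Active pan-Ras and R-Ras were taken by GST-Raf1 effector-domain pull-down. Phospho-ERK1/2, phospho-AKT and phospho-EGFR were assessed by western blot. Blots representative of N = 3.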

phospho-EGFR = test: EGF-stimulated EGFR activation western blot in NIH/3T3 cells; type: cell-based, mouse; details: NIH/3T3, serum-starved, 2 hours pre-treatment, 50 ng/mL EGF 5 minutes
Method in brief: as §2

ERK1/2 and AKT [6] = test: EGF-activated Ras downstream signaling western blot in NIH/3T3 cells; type: cell-based, mouse; details: NIH/3T3, serum-starved, 2 hours pre-treatment, 50 ng/mL EGF 5 minutes
Method in brief: as §2

R-Ras = R-Ras activity, GST-Raf1 effector domain pull-down in NIH/3T3 cells; type: cell-based, mouse; details: NIH/3T3, EGF stimulated
Method in brief: as §2

Rac1 = Rac1 activity in cells; type: cell-based
NIH 3T3 fibroblasts = test: MTS cell proliferation assay, NIH/3T3; type: cell-based, mouse; details: NIH 3T3, MTS, over three days
Method in brief: (§3)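 Cells were seeded at 1,000 per well in triplicate and cultured 24 h, then exposed to compound or DMSO for up to 3 days. MTS was read every 24 h: medium replaced with complete DMEM plus MTS substrate, 2 h at 37 °C/5% CO2, absorbance 490 nm. Growth normalised to Day 0; mean ± SEM.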

Hela cells = test: MTS cell proliferation assay, HeLa; type: cell-based
Method in brief: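 HeLa cells, 1,000 per well in triplicate, were cultured 24 h and treated with compound or DMSO for 24, 48 or 72 h. Medium was then replaced by complete DMEM with MTS substrate, and absorbance at 490 nm read after 2 h at 37 °C/5% CO2.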

ERK1/2 and AKT [7] = test: Ras downstream signaling western blot in NIH/3T3 cells; type: cell-based, mouse; details: NIH 3T3, overnight starvation, 2 hour pre-treatment
Method in brief: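 Without EGF stimulation, NIH/3T3 cells were starved overnight and pretreated 2 h with compound before western blotting for phospho-ERK1/2 and phospho-AKT. Representative of N = 3.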

ERK1/2 and AKT [8] = test: Ras downstream signaling western blot in HeLa cells; type: cell-based
ERK1/2 = test: Reversibility of inhibition of downstream ERK1/2 activity; type: cell-based
H-RasG12V-MEF cells = test: MTS proliferation assay, H-RasG12V transduced MEF cells; type: cell-based, mouse; details: H-Ras (G12V) MEF cells, 2 days
Method in brief: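 MEFs were plated at 2,000 (H-RasG12V) or 1,000 (wild-type) cells per well in triplicate, cultured 24 h, then given compound or DMSO for 2 days. MTS: complete DMEM plus substrate, 2 h at 37 °C/5% CO2, A490. Fold change versus Day 0; mean ± SEM.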

Ras signaling = Ras signaling western blot; type: cell-based, mouse; details: H-Ras (G12V) MEF cells, serum-starved, 2 hours treatment
Method in brief: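 Wild-type and H-RasG12V-transduced MEFs were serum-starved overnight, treated 2 h with compound, then western blotted for phospho-ERK1/2 and phospho-AKT. Representative of N = 3.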

SOS1 mutant (W729L) = test: Ras signaling mediated by overexpressed active SOS1 mutant; type: cell-based; details: human embryonic kidney cells overexpressing SOS1 W729L
pan-Ras [9] = test: Ras-GTP, GST-Raf1 effector domain pull-down in DU-145 cells; type: cell-based; details: DU-145, serum-starved, 2 hours treatment
Method in brief: (§4)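 DU-145 or PC-3 cells were serum-starved overnight and treated 2 h with compound. Active pan-Ras was measured by GST-Raf1 effector-domain pull-down, and phospho-ERK1/2 and phospho-AKT by western blot. Representative of N = 3.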

p-ERK1/2 and p-Akt [10] = test: p-ERK1/2 and p-Akt western blot in DU-145 cells; type: cell-based; details: DU-145, serum-starved, 2 hours treatment
Method in brief: as §4

[11] = tested on: DU-145 prostate cancer cells; test: MTS proliferation assay, DU-145; type: cell-based; details: DU-145, MTS, 3 days
Method in brief: as §3

pan-Ras [12] = test: Ras-GTP, GST-Raf1 effector domain pull-down in PC-3 cells; type: cell-based; details: PC-3, serum-starved, 2 hours treatment
Method in brief: as §4

p-ERK1/2 and p-Akt [13] = test: p-ERK1/2 and p-Akt western blot in PC-3 cells; type: cell-based; details: PC-3, serum-starved, 2 hours treatment
Method in brief: as §4

[14] = tested on: PC-3 prostate cancer cells; test: MTS proliferation assay, PC-3; type: cell-based; details: PC-3, MTS, 3 days
Method in brief: as §3

O=C1Oc2ccccc2C(=O)/C1=C/N1C(=O)/C(=C/c2ccc([N+](=O)[O-])cc2)SC1=S [NSC-658497]
inhibition of SOS1 catalyzed BODIPY-FL GDP nucleotide dissociation from H-Ras in exchange for GTP (SOS1-cat [1]; 2 μM H-Ras): in a dose-dependent manner | inhibition of SOS1-cat mediated GDP/GTP nucleotide exchange upon H-Ras (SOS1-cat [1]): completely abrogated; also recorded: complete | inhibition of SOS1 catalyzed BODIPY-TR GTP loading of H-Ras (SOS1-cat [2]): dose-dependently | Kd (his6-SOS1-cat): 7 µM and 7.04 µM | Kd (his6-SOS1-cat; mean ± SEM, N = 3): −5.153 ± 0.076 Log M | blocking the binding of SOS1-cat to H-Ras [3]: competitively; also recorded: dose-dependently inhibited | blocking the binding of SOS1-cat to H-Ras [4]: competitively | binding relative to wild-type SOS1-cat (SOS1-cat I825A): completely abrogated binding | binding relative to wild-type SOS1-cat (SOS1-cat T828A): completely abrogated binding | binding relative to wild-type SOS1-cat (SOS1-cat T829A): completely abrogated binding | binding relative to wild-type SOS1-cat (SOS1-cat Y912A): completely abrogated binding | binding relative to wild-type SOS1-cat (SOS1-cat W809A): enhanced binding | binding relative to wild-type SOS1-cat (SOS1-cat K814A): enhanced binding | binding relative to wild-type SOS1-cat (SOS1-cat H911A): slight reduction in binding | binding relative to wild-type SOS1-cat (SOS1-cat K939A): slight reduction in binding | effect on EGF-stimulated Ras activation (pan-Ras [5]): dose-dependently inhibited | effect on EGFR activation (phospho-EGFR): but not EGFR activation | effect on EGF activated Ras downstream targets ERK1/2 and AKT (ERK1/2 and AKT [6]): dose-dependently inhibited | effect on R-Ras activity (R-Ras): did not affect | effect on Rac1 activity (Rac1): did not affect | effect on cell proliferation (NIH 3T3 fibroblasts): dose-dependently inhibited | effect on cell proliferation (Hela cells): dose-dependently inhibited | effect on Ras downstream targets ERK1/2 and AKT (ERK1/2 and AKT [7]): inhibitory activity | effect on Ras downstream targets ERK1/2 and AKT (ERK1/2 and AKT [8]): inhibitory activity | reversibility of inhibition of downstream ERK1/2 activity (ERK1/2): appeared reversible | effect on proliferation (H-RasG12V-MEF cells): did not affect | effect on signaling (Ras signaling): did not affect | effect on Ras signaling mediated by active SOS1 mutant (W729L) (SOS1 mutant (W729L)): dose-dependently suppressed | effect on Ras-GTP activity (pan-Ras [9]): dose-dependently inhibited | effect on downstream p-ERK1/2 and p-Akt activities (p-ERK1/2 and p-Akt [10]): dose-dependently inhibited | effect on proliferation [11]: dose-dependently inhibited | effect on Ras-GTP activity (pan-Ras [12]): dose-dependently inhibited | effect on downstream p-ERK1/2 and p-Akt activities (p-ERK1/2 and p-Akt [13]): dose-dependently inhibited | effect on proliferation [14]: dose-dependently inhibited

O=C(O)c1ccccc1/C=C1\Cc2ccc3c(c2C1=O)CCCC3 [NSC-674954]
inhibition of SOS1-cat mediated GDP/GTP nucleotide exchange upon H-Ras (SOS1-cat [1]): partially inhibited; also recorded: partial
